Assay [1] has as its system 3T3 (non-cancer immortal cell lines). Description: In vitro cell antiproliferative test. It is filed as cell-based. To be noted: 3T3, 200 µg/mL, 48 hours. In short, it runs like this: (§1)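 Cells grown in DMEM with 10% heat-inactivated FBS and penicillin-streptomycin, detached with trypsin-EDTA, and counted by trypan blue. Plated at 10 × 10³ cells/well and allowed to attach for 24 h at 37°C, 5% CO2. Exposed 48 h to isolated compounds at 1.8–200 µg/mL final, in triplicate. MTT added at 1 mg/mL final for 4 h, formazan dissolved in DMSO, and A570 read. Survival calculated as a percentage of untreated wells.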

In assay [2] the test system is MCF7 (breast cancer cell lines). Description: In vitro cell antiproliferative test. To be noted: MCF7, 200 µg/mL, 48 hours. The format is cell-based, human. In short, it runs like this: as §1
The nature of assay [3]: Hydroxyl radical scavenging activity. To be noted: 5 minutes, 560 nm; standard ascorbic acid.

The source of these data is PMC8314033 (BioImpacts : BI, 2020).

Turning to `CC(C)=CCc1c(O)cc(O)cc1-c1cc2ccc(O)c(CC=C(C)C)c2o1` [Cathafuran B, cathafuran B], the “% of cell survival” value is recorded as 20.58% in assay [1] and 8.89% in assay [2]. On to `Oc1cc(O)cc(-c2cc3ccc(O)cc3o2)c1` [Moracin M], for which the “% of cell survival” value in assay [1] was determined as 21.6%; in assay [2], 16.09%. Take `C[C@H]1[C@H](C)CC[C@]2(C(=O)O)CC[C@]3(C)C(=CC[C@@H]4[C@@]5(C)CC[C@H](O)C(C)(C)[C@@H]5CC[C@]43C)[C@H]12` [Ursolic acid, ursolic acid]: the “% of cell survival” value in assay [1] is 17.58%; in assay [2], 8.46%. Turning to `O=C1O[C@H]([C@@H](O)CO)C(O)=C1O` [ascorbic acid], the “Hydroxyl radical scavenging EC50” value in assay [3] stood at 6.58 µg/mL.
